# Assay: Toxicity liver stage against HepG2, at 10uM
# Format: cell-based
# Parameters: test concentration 10 uM, cell line HepG2-A16-CD81EGFP
# Details: human, HepG2-A16-CD81EGFP cells; read-out: INHIBITION
# Summary of the method: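 Uninfected HepG2-A16-CD81EGFP cells, 3 × 10^3 per well, 1536-well, plated on prespotted compound at 10 μM final, parasite-free screening media added to match infected plates; puromycin 10 μM positive, DMSO 0.5% negative; run in parallel with 48 h PbLuc assay at 37 °C, 5% CO2; viability by CellTiter-Glo luminescence, normalized to controls.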
row,SMILES,cytotoxicity at 10 µM [%]
1,COCC(=O)N[C@H](C)c1c(-c2ccc(Cl)cc2)noc1C(=O)O,1.05
2,CC1=C[C@@H](CC#N)[C@H](C(C)C)C[C@H]1CC(=O)N1CCN(CCO)CC1,4.62
3,O=C(CCc1nc2cccnc2[nH]1)NCc1ccncc1,3.72
4,CS(=O)(=O)NCC1CCN(C(=O)Oc2ccccc2)CC1,-151
5,CCc1c(C)nc2n(c1=O)CC(C(=O)Nc1ncccc1C)CS2 (stereo unspecified),7.14
6,O=S(=O)(NCCn1ccc(-c2ccccn2)n1)C1CC1,-1.04
7,CC(=O)N1CCCC2(CCN(C(=O)c3nccnc3N)CC2)C1,3.47
8,C[C@H]1C[C@H]2CN(S(=O)(=O)c3ccc(F)cc3)CC[C@@H]2O1,2.97
9,CCCNC(=O)c1nc2c(o1)CN(c1ncccn1)C2,1.95
10,O=C(NC[C@H]1OC[C@@H]2CCN(c3ccccn3)C[C@@H]21)c1ccco1,1.32
11,CS(=O)(=O)N1CCCC12CCCN(C(=O)c1ccc3c(c1)OCO3)C2 (stereo unspecified),-144
12,Cc1nocc1C(=O)N1CCc2c(CN(C)C)nn(C)c2C1,-0.567
13,CC(C)CNC(=O)c1nc2c(s1)CCN(C(=O)c1ccc(Cl)cc1)CC2,7.4
14,C[C@H]1C[C@@H]2CCN(C(=O)c3ccccn3)C[C@H]2O1,4.17
15,C[C@@H]1C[C@H]2CN(C(=O)c3ccncn3)C[C@H]2O1,0.748
16,CC(C)CC(=O)N1CC[C@H]2C[C@H](c3nccs3)O[C@@H]2C1,-0.966
17,O=C(c1cc(-n2cnnn2)ccc1Cl)N1CCCCCC1,5.56
18,O=C(Cn1ccc2c(Cl)cccc21)N1CCCC1,0.583
19,CC(C)CN1CCCC2(CCN(C(=O)c3cnccn3)C2)C1 (stereo unspecified),2.39
20,CCN(CC)CCNC(=O)c1ccn(COc2cc(C)cc(C)c2)n1,4.36
21,CC(=O)N1CCC(c2c(CN(C)C)cnc3cc(C)nn23)CC1,2.54
22,Cc1noc(C)c1CC(=O)N1CCCC(Cc2ccccn2)C1 (stereo unspecified),4.75
23,CC(C)CC(=O)N1CCCC1c1cc(CO)[nH]n1 (stereo unspecified),3.05

row,SMILES,cytotoxicity at 10 µM [%]
1,CC(=O)N1CCc2nc(C3CCN(c4ncccn4)C3)ncc2C1 (stereo unspecified),-30
2,CCc1cc(C(=O)N2CCC(O)(Cn3ccc4ccncc43)CC2)no1,-18.7
3,COCCC(=O)N1CCC(c2nc(O)cc(-c3ccncc3)n2)C1 (stereo unspecified),-25
4,CN(C)CC(=O)N1CC(c2nn(C)c3nccnc23)C1,-6.26
5,O=C(c1ccccc1)N1CC2(CCNC2)OCc2ccccc21 (stereo unspecified),13
6,NC(=O)CS(=O)(=O)Cc1csc(-c2ccc(F)cc2)n1,-4.95
7,CN(CC(N)=O)Cc1csc(-c2ccc(F)cc2)n1,2.5
8,CC(NCc1cccn1C)c1noc(-c2ccc(Cl)cc2)n1 (stereo unspecified),5.07
9,COc1cccc(CNCCc2cccc(C(N)=O)c2)c1,9.83
10,CCOc1ccc(NC(=O)c2cc(C)c(C)o2)cc1CO,3.78
11,COCCN(CCOC)C(=O)c1ccoc1C,6.72
12,CC(NCc1cccc(COC2CCCC2)c1)c1cnn(C)c1 (stereo unspecified),4.34
13,CCC(C#N)NC(=O)CCNC(=O)C(C)(C)C (stereo unspecified),-1.55
14,CS(=O)(=O)NCCNC(=O)c1ccc(OCc2ccccc2)nc1,4.43
15,CC(C)N(CC(=O)Nc1cccc(C(=O)N(C)C)c1)C1CC1,-4.81
16,COc1cccc(COCC(=O)NC(C(N)=O)c2ccccc2F)c1 (stereo unspecified),-4.55
17,CNC(=O)c1cc(NC(=O)NC2CC2)ccc1F,5.13
18,COC(=O)CCNC(=O)c1nnn(-c2ccccc2)c1C(F)(F)F,-4.27
19,CCNc1cc2c(nn1)CCN(C(=O)C1COc3ccccc3C1)C2 (stereo unspecified),-4.83
20,COCc1ccc(C(=O)N2CCN(CCS(C)(=O)=O)CC2)cc1,-1.33
21,Cc1cnn(CCC(=O)NS(=O)(=O)N2CCc3ccccc32)c1,4.72
22,O=C(Nc1cccc(F)c1)N1CCN(Cc2noc(C3CC3)n2)CC1,3.8
23,CC(=O)N(C)CC(=O)NC1(c2ccc(F)cc2)CCCC1,0.747

row,SMILES,cytotoxicity at 10 µM [%]
1,CN(CC(O)COc1ccc(C(F)(F)F)cc1)C(=O)Nc1nncs1 (stereo unspecified),-11.1
2,c1ccc2c(c1)OCCCC2NCc1nnc2n1CCCCC2 (stereo unspecified),-0.044
3,COCC(NC(=O)c1cc(C)n(C)n1)c1cccc(C(F)(F)F)c1 (stereo unspecified),9.43
4,Cc1nnc2n1CCN(c1nn3cc(C(C)(C)C)nc3s1)C2,-0.903
5,CC(C)CCn1ccc(NC(=O)N2CCCC2CN2CCOCC2)n1 (stereo unspecified),-2.16
6,Cc1cn2c(n1)CCC(NC(=O)COCCOc1ccccc1)C2 (stereo unspecified),-4.44
7,COc1ccc(C2CCCCCN2S(N)(=O)=O)cc1 (stereo unspecified),8.87
8,COc1ccccc1N1CCCC(Nc2nccnc2C#N)C1 (stereo unspecified),18.3
9,CCC(CNC(=O)c1nc(=O)[nH][nH]1)Oc1ccccc1C(F)(F)F (stereo unspecified),1.45
10,O=c1oc(-c2ccc(F)cc2)nn1CCc1ccccn1,-5.65
11,COC(=O)N1CCCC(C(=O)Nc2nc(C)c(SC)s2)C1 (stereo unspecified),11.1
12,O=C(c1ccccn1)N(CCO)Cc1cc(Br)ccc1F,9.91
13,COC(=O)c1ccc(Cl)c(CN(C)Cc2ncnn2C)c1,-7.81
14,COC(=O)C(C)(C)S(=O)(=O)c1ccc(Br)cc1,5.25
15,c1cnn(CCNCc2cnc(N3CCCC3)nc2)c1,-9.46
16,Cc1ccc(NC(=O)NCCc2ccncc2C)c(N(C)C)n1,12.9
17,Cc1ccc(NS(=O)(=O)c2cc(C(=O)O)oc2C)c(Br)c1,1.83
18,CN(C)C(=O)c1cc(NC(=O)N2CCCC(C(F)(F)F)C2)ccn1 (stereo unspecified),-3.58
19,Cn1cc(CNCCn2cccn2)c(-c2cccnc2)n1,-2.34
20,Cc1ncnc2c1CCN(C(=O)c1cccn1C)CC2,-75.1
21,Cc1cc(CN2C[C@@H]3COC[C@]3(CNC(=O)c3ccno3)C2)no1,1.18
22,O=C(NCCNc1cccnc1)C(c1cccnc1)N1CCCC1 (stereo unspecified),4.11
23,O=C1CCC2(CCCN(C(=O)C3CCCC3)C2)CN1CCc1c[nH]cn1 (stereo unspecified),-0.699

row,SMILES,cytotoxicity at 10 µM [%]
1,Cc1ncsc1CCN(C)C(=O)c1ccc(Cn2cnnn2)cc1,-9.17
2,Cc1cnc(N(C)CCCc2cnn(C)c2)nc1N(C)C,2.03
3,CC1(C)Cc2nc(C(C)(C)C)ncc2C(NC(=O)Cc2nnn[nH]2)C1 (stereo unspecified),-3.67
4,O=C(Cn1cccn1)N1CCc2[nH]nc(-c3ccc4c(c3)OCO4)c2C1,-153
5,CCN(Cc1ccc(-c2ccccn2)cc1)C1CCS(=O)(=O)C1 (stereo unspecified),-9.25
6,Cc1ccc(CN2CCN(Cc3cc(C)n[nH]3)CC2CCO)cc1 (stereo unspecified),1.13
7,COc1ccc(Cl)cc1C(=O)N1C[C@H](C(C)C)[C@@H](N)C1,1.17
8,CCNc1ncc(C2CC(=O)Nc3c2cnn3Cc2ccncc2)cn1 (stereo unspecified),-6.87
9,CN1CCC(N(C)CCC(=O)N2CCN(Cc3cccc(F)c3)CC2)C1 (stereo unspecified),-3.41
10,COCCn1ccnc1C1CCCN(c2ncnc3c(C)csc23)C1 (stereo unspecified),2.57
11,COc1ccc(C(C(=O)O)N2CCC(Cn3cccn3)CC2)cc1F (stereo unspecified),1.81
12,COCCNc1nc2c(c(NCc3cnc(C)c(C)c3)n1)CCNCC2,-1.22
13,CC(O)CCn1ccc2[nH]c(=O)c(C#N)cc2c1=O (stereo unspecified),5.66
14,OCc1ccc(CN2CCC(n3cc(-c4ccc(F)cc4)nn3)CC2)o1,5.54
15,CSc1ccc(CN(CCO)C(=O)CCc2cccc(F)c2)cc1,2.93
16,O=C(c1cnc(C2CC2)nc1O)N1CCN(Cc2ccccc2F)CC1,-1.83
17,CC1(C)CN(c2cc(C3CC3)ncn2)C[C@]1(C)O,1.4
18,CC(C)n1ccc(CN2CCN(c3cc(NC4CC4)nc(N)n3)CC2)c1,-1.45
19,CCC(=O)NCc1ccc(N2CCCCC2)cc1,-6.89
20,COCCN(Cc1ccc(OC)nc1)Cc1cccs1,-7.28
21,Cn1nccc1C(=O)N1CCOC(Cc2cccc(C(F)(F)F)c2)C1 (stereo unspecified),5.52
22,Cc1cnn(CCNCC(=O)NCCOc2ccc(Cl)cc2)c1,-11.8
23,Cc1cc(C(=O)N2CCOC(c3nc(C(C)C)n[nH]3)C2)c(C)s1 (stereo unspecified),-5.72

row,SMILES,cytotoxicity at 10 µM [%]
1,Cc1ncc2c(n1)CN(CC(=O)Nc1cc(C)on1)CC2,-12.4
2,O=C(NCc1csc(Br)c1)N1CCC(O)CC1,-11.8
3,CN1CC(C(=O)NCc2ccnc(-n3cccn3)c2)CC1=O (stereo unspecified),-0.867
4,CCC1c2ccsc2CCN1C(=O)NCc1ccnc(N(C)C)c1 (stereo unspecified),-11.9
5,O=C(Cc1cn2ccsc2n1)N1CCCC(n2cccn2)C1 (stereo unspecified),-13.6
6,CC(C)C(C)(C#N)NC(=O)CN1CCC(c2ccnn2CCO)CC1 (stereo unspecified),-4.95
7,CCOc1ccnc(N2CCN(C(=O)c3cc[nH]n3)CC2)n1,8.82
8,Cc1cc(CN2CCN(CC(O)c3ccc4c(c3)OCO4)CC2)no1 (stereo unspecified),-7.82
9,Cc1nc(C)n(CC2CN(CCOCC(F)(F)F)CCO2)n1 (stereo unspecified),-1.95
10,Cc1cc(NC(=O)NCc2cccnc2OC(C)C)n(C)n1,3.2
11,Cc1ncsc1CN1Cc2cnn(C)c2C(COCC2CC2)C1 (stereo unspecified),3.04
12,O=C(NCc1cncc2c1CCN(CC1CCOC1)C2)c1ccno1 (stereo unspecified),13
13,Cc1cccc(CN2CC[C@H]3[C@H]2CCN3C(=O)c2cnn(C)c2)n1,14.4
14,c1cncc(CO[C@H]2CO[C@@]3(CCN(Cc4ccoc4)C3)C2)c1,-3.24
15,O=C1COC2(CCN(Cc3ccoc3)CC2)CN1,-11.3
16,CN1CCCCC12CCN(c1nncs1)CC2,6.89
17,CNC(=O)CN1CCCC12CCN(C(=O)c1ccsc1)CC2,4.87
18,O=C(N[C@@H]1CN(Cc2cccs2)[C@@H]2COC[C@@H]21)C1CCC1,9.34
19,Cc1cc(CN2CC[C@H]3OCC[C@@]3(C(=O)NCc3ccco3)C2)no1,6.73
